Data taken from ChEMBL document CHEMBL1156566, “Investigations on the 4-quinolone-3-carboxylic acid motif. 1. Synthesis and structure-activity relationship of a class of human immunodeficiency virus type 1 integrase inhibitors” (J Med Chem, 2008).

Legend:
[1] = Cytotoxicity against human MT4 cells by MTT assay; type: cell-based
Procedure, shortened: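 Human lymphocyte MT-4 cultures were read by MTT in the MT-4/MTT format.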

[2] = tested on: Human immunodeficiency virus 1; test: Antiviral activity against HIV1 3B in MT4 cells assessed as inhibition of virus-induced cytopathic effect by MTT assay; type: functional, organism-based; settings: Human immunodeficiency virus 1, 3B
Procedure, shortened: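 Human lymphocyte MT-4 cultures were infected with HIV-1, and protection from virus-induced cytopathic effect was read by MTT.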

[3] = biological target: T1, Human immunodeficiency virus type 1 integrase (Human immunodeficiency virus 1, UniProt Q7ZJM1); test: Inhibition of HIV1 integrase DNA strand transfer activity
[4] = biological target: T1, Human immunodeficiency virus type 1 integrase; test: Inhibition of HIV1 integrase by overall integration assay
[5] = biological target: T1, Human immunodeficiency virus type 1 integrase; test: Inhibition of HIV1 integrase 3'-processing activity

T1 sequence (Q7ZJM1 whole entry): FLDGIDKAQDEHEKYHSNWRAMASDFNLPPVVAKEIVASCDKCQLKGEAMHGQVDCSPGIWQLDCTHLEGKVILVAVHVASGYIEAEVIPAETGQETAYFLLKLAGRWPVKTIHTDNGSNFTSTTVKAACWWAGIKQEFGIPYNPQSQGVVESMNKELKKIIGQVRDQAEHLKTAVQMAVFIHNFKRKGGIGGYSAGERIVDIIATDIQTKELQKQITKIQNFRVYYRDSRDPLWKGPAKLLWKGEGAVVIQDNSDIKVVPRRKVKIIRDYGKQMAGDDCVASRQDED

Structure (SMILES): COc1cc2c(cc1Cc1cccc(Cl)c1F)c(=O)c(C(=O)O)cn2[C@H](CO)C(C)C
- CC50 [1]: 1.15 µM
- EC50 [2]: 0.00037 µM

Structure (SMILES): O=C(O)c1cn(CCO)c2ccc(Cc3cccc(Cl)c3F)cc2c1=O
- CC50 [1]: > 15 µM

Structure (SMILES): O=C(O)c1cn(CCO)c2ccc(-c3ccccc3)cc2c1=O
- CC50 [1]: 44.9 µM
- EC50 [2]: > 44.9 µM
- IC50 [3]: > 100 µM
- IC50 [4]: > 100 µM

Structure (SMILES): O=C(O)c1cn(CCO)c2ccc(Cc3ccc(Cl)cc3Cl)cc2c1=O
- CC50 [1]: 5.3 µM
- EC50 [2]: > 5.3 µM
- IC50 [3]: 0.2 µM
- IC50 [4]: 0.07 µM

Structure (SMILES): O=C(O)c1cn(CCCO)c2ccc(Cc3ccc(Cl)cc3Cl)cc2c1=O
- CC50 [1]: 3.6 µM
- EC50 [2]: > 3.6 µM
- IC50 [3]: 1.3 µM
- IC50 [4]: 0.9 µM

Structure (SMILES): O=C(O)c1cn(CCO)c2ccc(Oc3ccc(F)c(Cl)c3)cc2c1=O
- CC50 [1]: 9.9 µM
- EC50 [2]: > 9.9 µM
- IC50 [3]: > 100 µM
- IC50 [4]: 86.9 µM
- IC50 [5]: > 100 µM

Structure (SMILES): O=C(c1ccc2c(c1)c(=O)c(C(=O)O)cn2CCCO)c1ccc(Cl)cc1Cl
- CC50 [1]: 17.5 µM
- EC50 [2]: > 17.5 µM
- IC50 [3]: > 100 µM
- IC50 [4]: 73.9 µM
- IC50 [5]: > 100 µM

Structure (SMILES): O=C(c1ccc2c(c1)c(=O)c(C(=O)O)cn2CCCCO)c1ccc(Cl)cc1Cl
- CC50 [1]: 17 µM
- EC50 [2]: > 17 µM
- IC50 [3]: > 100 µM
- IC50 [4]: 54.9 µM
- IC50 [5]: > 100 µM

Structure (SMILES): O=C(O)c1cn(CCO)c2ccc(/C=C/c3ccccc3)cc2c1=O
- CC50 [1]: 22.6 µM
- EC50 [2]: > 22.6 µM
- IC50 [3]: > 100 µM
- IC50 [4]: 71.9 µM

Structure (SMILES): O=C(Nc1ccccc1)c1ccc2c(c1)c(=O)c(C(=O)O)cn2CCO
- CC50 [1]: 224 µM
- EC50 [2]: > 224 µM
- IC50 [3]: > 100 µM
- IC50 [4]: > 100 µM

Structure (SMILES): CCn1cc(C(=O)O)c(=O)c2c1C(=O)C=C(Nc1cccc(Cl)c1F)C2=O
- CC50 [1]: 2.4 µM
- EC50 [2]: > 2.4 µM
- IC50 [3]: > 100 µM
- IC50 [4]: 9.7 µM
- IC50 [5]: > 100 µM

Structure (SMILES): CCn1cc(C(=O)O)c(=O)c2c1C(=O)C=C(Nc1ccc(F)c(Cl)c1)C2=O
- CC50 [1]: 2.2 µM
- EC50 [2]: > 2.2 µM
- IC50 [3]: 2.1 µM
- IC50 [4]: 1 µM

Structure (SMILES): CN(C)CCn1cc(C(=O)O)c(=O)c2cc(Cc3ccc(Cl)cc3Cl)ccc21
- CC50 [1]: 5.2 µM
- EC50 [2]: > 5.2 µM
- IC50 [3]: 24.1 µM
- IC50 [4]: 10.8 µM

Structure (SMILES): O=C(c1ccc2c(c1)c(=O)c(C(=O)O)cn2CCO)c1ccc(Cl)cc1Cl
- CC50 [1]: 21.1 µM
- EC50 [2]: > 21.1 µM
- IC50 [3]: > 100 µM
- IC50 [4]: 18.7 µM
- IC50 [5]: > 100 µM

Structure (SMILES): CCn1cc(C(=O)O)c(=O)c2c1C(=O)C=C(Sc1ccccc1)C2=O
- CC50 [1]: 30 µM
- EC50 [2]: > 30 µM
- IC50 [3]: 1.6 µM
- IC50 [4]: 4.6 µM

Structure (SMILES): O=C(Nc1ccc2c(c1)c(=O)c(C(=O)O)cn2CCO)c1ccccc1
- CC50 [1]: 220 µM
- EC50 [2]: > 220 µM
- IC50 [3]: > 100 µM
- IC50 [4]: > 100 µM

Structure (SMILES): O=C(O)c1cn(CCO)c2ccc(Nc3cccc(Cl)c3F)cc2c1=O
- CC50 [1]: 27.4 µM
- EC50 [2]: > 27.4 µM
- IC50 [3]: > 100 µM
- IC50 [4]: > 100 µM

Structure (SMILES): CCn1cc(C(=O)O)c(=O)c2cc(Nc3cccc(Cl)c3F)ccc21
- CC50 [1]: 9.8 µM
- EC50 [2]: > 9.8 µM
- IC50 [3]: > 100 µM
- IC50 [4]: 38 µM
- IC50 [5]: > 100 µM

Structure (SMILES): CCn1cc(C(=O)O)c(=O)c2c1C(=O)C=CC2=O
- CC50 [1]: 42.8 µM
- EC50 [2]: > 42.8 µM
- IC50 [3]: 58.7 µM
- IC50 [4]: 43.7 µM

Structure (SMILES): O=C(O)c1cn(CCO)c2ccc(Sc3ccccc3)cc2c1=O
- CC50 [1]: 22.7 µM
- EC50 [2]: > 22.7 µM
- IC50 [3]: 18.5 µM
- IC50 [4]: 4.8 µM

Structure (SMILES): O=C(O)c1cn(CCCCO)c2ccc(Cc3ccc(Cl)cc3Cl)cc2c1=O
- CC50 [1]: 4.2 µM
- EC50 [2]: > 4.2 µM
- IC50 [3]: 0.6 µM
- IC50 [4]: 0.05 µM
- IC50 [5]: 16.6 µM

Structure (SMILES): O=C(O)c1cn(CCO)c2ccc(-c3ccncc3)cc2c1=O
- CC50 [1]: 138 µM
- EC50 [2]: > 138 µM
- IC50 [3]: > 100 µM
- IC50 [4]: 77.6 µM
- IC50 [5]: > 100 µM

Structure (SMILES): COCCn1cc(C(=O)O)c(=O)c2cc(Cc3ccc(Cl)cc3Cl)ccc21
- CC50 [1]: 4.2 µM
- EC50 [2]: > 4.2 µM
- IC50 [3]: 16.5 µM
- IC50 [4]: 5.6 µM
